Screening data (PubChem BioAssay)
Ec RNAP inh: inhibitors of Escherichia coli RNA polymerase; P0A8V2; E. coli RNA polymerase, fluorescence transcription assay; inhibition, %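 (tested at 10 µM)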; 62,000 compounds, 0.2% hits; in the data active means inhibition above about 20%
D1 mod: allosteric modulators of human D1 dopamine receptor | B-score at 10 µM | HEK293 D1, CRE-luciferase, dopamine EC30 potentiation; actives deviate in either direction | P21728 | 58,000 compounds, 5.9% hits;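 active means luminescence count or its row- and column-corrected plate score outside the 99.7% band of the plate's sample wells, on either side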
DAT uptake mod: changed human dopamine transporter uptake under cocaine IC80; 110,000 compounds, 1.3% hits; LLC-PK1 hDAT cells, [14C]-dopamine uptake with cocaine IC80; actives deviate in either direction; AID 449768; Q01959; B-score at 10 µM;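 active means Z score or B-score, a plate-position-corrected score, falls beyond the plate's 99.7% confidence bounds, in either direction; inactive means both scores lie inside the 99.7% bounds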
HEK293 NFkB inh: lowers PMA/ionomycin-induced NF-kB signal in HEK293 cells. 62,000 compounds, 0.21% hits. inhibition, % at 3 µM. HEK-293 NF-kB luciferase reporter, luminescence. AID 465;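 active means inhibition above the mean of all tested compounds plus 3 SD, cut at about 40% in these data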
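System: NF-kB luciferase reporter HEK-293 cells | Replication: Single test | Control set: DMSO vs reference inhibitor | Evaluation: % inhibition | Schedule: 1 h pretreatment, 16 h stimulation, 37 °C | Probe or stimulus: PMA with ionomycin | Compound dosing: One dose, 3 µM | Detection: Luciferase luminescence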
AP ELISA ortho: alternative pathway complement inhibition, orthogonal assay. inhibition, % at 5 µM. 62,000 compounds, 0.08% hits. Human serum alternative complement pathway, LPS-coated ELISA, C3 deposition; tested in compound mixtures;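 active means inhibition above 30% in each of the two pooled mixtures holding the compound, so the lower value exceeds 30%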
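Test system – human serum alternative complement pathway, C3 deposition on LPS-coated wells · Buffer or medium – diluted human serum in Mg2+-EGTA GVB++ · Compound dosing – 5 µM each compound, pools of ten, 50 µM per pool · Schedule – 1 h serum-compound exposure at 37 °C · Measured by – Anti-C3 ELISA, OD 450 nm · Read-out basis – percent inhibition of C3 deposition onto LPS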
Large screens that a line does not name were inactive. Only a selection was taken, and hits are over-represented in it overall.

Cc1cc(C)n2nc(C(=O)OCC(=O)Nc3ccc4c(c3)OC(F)(F)O4)nc2n1	none (no result: Ec RNAP inh, D1 mod, HEK293 NFkB inh, AP ELISA ortho)
COc1ccc(OCC(=O)N2CCN(c3nnc(-c4ccccc4)c4ccccc34)CC2)cc1	DAT uptake mod 2.96
Cc1ccc(-n2c(SCC(=O)NCc3cccs3)nnc2-c2ccoc2C)cc1	DAT uptake mod 2.6
CCOC(=O)N1CCN(C(=O)COc2ccccc2OC)CC1	none
c1csc(-c2ncc3ccccn23)c1	D1 mod -3.8
O=C(c1ccc(Cl)cc1)N1CCC(=O)N(C(CO)Cc2ccccc2)CC1 (stereo unspecified)	none (no result: Ec RNAP inh, D1 mod, HEK293 NFkB inh, AP ELISA ortho)
COC(C[C@@H](O)C[C@H](O)[C@@H](C)OCc1ccccc1)OC	none (no result: Ec RNAP inh, D1 mod, HEK293 NFkB inh, AP ELISA ortho)
CCn1c2ccccc2c2nnc(SCC(=O)NC(C(=O)OC)C(C)C)nc21 (stereo unspecified)	D1 mod 3.68 (no result: DAT uptake mod)
CCn1cc(C(=O)N2CCN(c3ccccn3)CC2)c2cc(OC)c(OC)cc2c1=O	DAT uptake mod -8.7
c1ccc(Nc2nc(N3CCCC3)nc(N3CCOCC3)n2)cc1	none (no result: Ec RNAP inh, D1 mod, HEK293 NFkB inh, AP ELISA ortho)
Cc1nc(-c2cccc(NC(=O)c3cccs3)c2)cs1	DAT uptake mod 3.2 (no result: Ec RNAP inh, D1 mod, HEK293 NFkB inh, AP ELISA ortho)
Cc1csc(NC(=O)c2cc3c(s2)CCC3)n1	D1 mod -5.59
O=c1cc(O)n(-c2ccc(Cl)cc2)c(=S)[nH]1	none (no result: Ec RNAP inh, D1 mod, HEK293 NFkB inh, AP ELISA ortho)
CCCCCC(=O)Nc1ccc(N2CCN(CC)CC2)c(Cl)c1	D1 mod -4.6
O=C(CN1CCN(C2CCCCC2)CC1)c1ccc2cc[nH]c2c1	none (no result: DAT uptake mod)
CC(C)n1c(SCCCc2ccccc2)nc2c1c(=O)[nH]c(=O)n2C	AP ELISA ortho 33 (no result: D1 mod)
C/C=C(\C)C(=O)Nc1cccc(C2=NOC3(C2)C[C@H](C(N)=O)N(C(=O)C(c2ccccc2)c2ccccc2)C3)c1 (stereo partly specified)	none (no result: Ec RNAP inh, D1 mod, HEK293 NFkB inh, AP ELISA ortho)
COc1ccc(-c2nnn(CC(=O)NCc3ccccc3)n2)cc1OC	none (no result: Ec RNAP inh, D1 mod, HEK293 NFkB inh, AP ELISA ortho)
CC1=CC(C)(C)N(S(=O)(=O)c2ccc(C)cc2)c2cc(C)ccc21	DAT uptake mod -2 (no result: Ec RNAP inh, D1 mod, HEK293 NFkB inh, AP ELISA ortho)
CCCNC(=O)c1cccc(Cn2nc(C)c(Br)c2C)c1	D1 mod -1.7
O=C(c1ccco1)N1CCN(CC(O)COc2ccc3oc4ccccc4c3c2)CC1 (stereo unspecified)	DAT uptake mod 2.57
COc1ccc(C(=O)NC(NC(=S)Nc2ccc(S(N)(=O)=O)cc2)C(Cl)(Cl)Cl)cc1 (stereo unspecified)	DAT uptake mod -2.3 (no result: Ec RNAP inh, D1 mod, HEK293 NFkB inh, AP ELISA ortho)
Cn1c(=O)[nH]c(=O)c2c1nc(Br)n2CC(O)c1ccccc1 (stereo unspecified)	AP ELISA ortho 42
CCn1c2ccccc2c2nnc(SCN3C(=O)c4ccccc4C3=O)nc21	D1 mod 9.45 (no result: DAT uptake mod)
Cc1cc(NC(=O)c2ccc(NC(=O)C(C)Oc3ccccc3)cc2)no1 (stereo unspecified)	none
CC/C(=C\C(=O)c1ccncc1)Nc1ccc(O)cc1	DAT uptake mod 3.01
CCOC(=O)N1CCN(C(c2ccc(C)cc2)c2sc3nc(C)nn3c2O)CC1 (stereo unspecified)	none
O=C(Oc1cccc(NC(=O)c2ccco2)c1)c1cccc(S(=O)(=O)N2CCCCC2)c1	DAT uptake mod -7.9 (no result: Ec RNAP inh, D1 mod, HEK293 NFkB inh, AP ELISA ortho)
CCCCOc1ccc(-c2nnn(CC(=O)c3c[nH]c4ccccc34)n2)cc1	none (no result: Ec RNAP inh, D1 mod, HEK293 NFkB inh, AP ELISA ortho)
CNc1cc(-n2nc(C)cc2-c2ccccc2)ncn1	none
CCC(=O)N1CCc2cc(Br)cc(S(=O)(=O)N3CCCCCC3)c21	none
CC(NC(=O)CN1CCC(C(N)=O)CC1)c1ccccc1 (stereo unspecified)	DAT uptake mod -8.07
CCOC(=O)c1cc(C#N)c(SC)nc1-c1ccccc1	none (no result: Ec RNAP inh, D1 mod, HEK293 NFkB inh, AP ELISA ortho)
CCCCCCCC(=O)NC(Nc1ccc(S(N)(=O)=O)cc1)C(Cl)(Cl)Cl (stereo unspecified)	DAT uptake mod -8.3 (no result: Ec RNAP inh, D1 mod, HEK293 NFkB inh, AP ELISA ortho)
OCCNc1cc(-n2nc(-c3ccccc3)cc2-c2ccccc2)ncn1	DAT uptake mod 3.7
Cc1ccc(S(=O)(=O)N(C)Cc2ccc(-c3nnc4n3CCC4)cc2)cc1	DAT uptake mod 2.25
O=C(C1CC1)N1CCc2cc(Br)cc(S(=O)(=O)N3CCCCCC3)c21	DAT uptake mod 6 (no result: D1 mod)
Cc1ccnc(N2C(=O)C3C4CC(C(Br)C4Br)C3C2=O)c1 (stereo unspecified)	none (no result: Ec RNAP inh, D1 mod, HEK293 NFkB inh, AP ELISA ortho)
